# Kir21 inh: blocks the mouse Kir2.1 inward-rectifier potassium channel; HEK293-Kir2.1, FluxOR thallium flux fluorescence; stronger effect = lower value; P35561; B-score at 10 µM; actives 0.85% (n = 310,000);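 active = fluorescence ratio B-score at or below minus 3 SD of library scores, with starting-brightness B-score within 2 SD, cut at about -4.2 in these data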;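 also: channel flux triggered by added potassium and thallium sulfate stimulus; B-score of peak minus minimum fluorescence over baseline after thallium stimulus; more negative B-score means stronger Kir2.1 block with less thallium influx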
# Target sequence (P35561 whole entry, looked up): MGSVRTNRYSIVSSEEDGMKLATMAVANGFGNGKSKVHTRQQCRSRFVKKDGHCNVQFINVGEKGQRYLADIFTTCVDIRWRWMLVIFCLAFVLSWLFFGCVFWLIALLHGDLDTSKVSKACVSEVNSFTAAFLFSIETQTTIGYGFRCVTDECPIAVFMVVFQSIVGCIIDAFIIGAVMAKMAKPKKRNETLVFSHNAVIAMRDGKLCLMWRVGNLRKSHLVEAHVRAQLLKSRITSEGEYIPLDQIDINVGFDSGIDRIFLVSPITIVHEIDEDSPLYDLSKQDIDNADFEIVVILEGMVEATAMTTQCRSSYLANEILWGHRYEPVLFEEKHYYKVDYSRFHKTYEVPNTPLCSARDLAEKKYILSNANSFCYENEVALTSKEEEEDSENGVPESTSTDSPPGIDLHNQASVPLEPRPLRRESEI
# KCNK3 block: human KCNK3 channel inhibition, primary screen; O14649; CHO-KCNK3 thallium flux, FluxOR fluorescence; stronger effect = lower value; B-score at 10 µM; actives 0.84% (n = 340,000); AID 602410;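 active = B-score under library mean minus 4 SD, starting fluorescence ratio at most library mean plus 5 SD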;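 also: more negative B-score means stronger inhibition of thallium flux through KCNK3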
# KCNQ1 block: blocks the human KCNQ1 potassium channel; B-score at 10 µM; CHO-K1 KCNQ1, FluxOR thallium flux fluorescence; stronger effect = higher value; actives 1.3% (n = 310,000);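 active = compounds whose thallium flux B-score, printed positive for inhibition, exceeds three library SD while starting fluorescence stays within three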;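 also: channel opened by potassium depolarization with thallium stimulus after 20 min compound exposure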
# KCNK9 block: inhibitors of human KCNK9 two-pore domain potassium channel; Q9NPC2; HEK293 KCNK9, FluxOR thallium flux fluorescence; stronger effect = lower value; B-score at 10 µM; actives 1.2% (n = 310,000);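 active = ratio B-score over 3 SD below the library mean, with starting fluorescence within 5 SD of its mean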;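 also: negative B-score means less thallium flux so channel inhibition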
# hERG protect: shields human hERG channel from block by proarrhythmic agents. CHO-hERG, FluxOR thallium flux, dofetilide IC70 present. Q12809. activation (rescue from dofetilide block), less the hit threshold, % at 10 µM. actives 0.51% (n = 310,000);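 active = activation above the mean of controls blocked by dofetilide plus 5 SD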;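 also: thallium influx through hERG after potassium depolarization seen as dye fluorescence rise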
# KCNQ1 act: human KCNQ1 channel potentiation or activation; CHO-K1 KCNQ1, thallium flux FluxOR fluorescence; stronger effect = higher value; B-score at 10 µM; actives 0.35% (n = 310,000); AID 2648;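 active = fluorescence ratio B-score, a plate-corrected score, at least three library SD, with initial intensity B-score within 5 SD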
#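 assay system = CHO-K1 cells stably expressing KCNQ1 | medium = assay buffer, equal DMSO in all wells | timing = 37 °C overnight plating, 90-min dark dye load, 20-min compound pretreatment | measured by = kinetic FluxOR thallium fluorescence, 10-s 1-Hz baseline, 110-s post-stimulus read | measure = fluorescence change relative to baseline, converted to B score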
# * hit, by the source's call; i = inactive; x = no result given. An excerpt weighted towards active compounds, which were near 3.7% of everything screened.
SMILES,Kir21 inh,KCNK3 block,KCNQ1 block,KCNK9 block,hERG protect,KCNQ1 act
CC(C)(C)c1cc(C(=O)NNc2ccc(OC(F)(F)F)cc2)n(Cc2ccccc2)n1,-0.1,i,i,-8*,-6,i
O=C(c1c(Cl)cccc1Cl)N1CCN(c2ncccn2)CC1,0.1,i,i,i,-6,i
Cc1cccc(/C=C2/S/C(=N/N=C3\CC4CCC3(C)C4(C)C)NC2=O)c1 (stereo not given),0.73,i,i,i,14*,18*
O=C(/C=C/c1ccccc1)CC(=O)c1ccccc1O,-1.4,i,i,i,15*,i
COc1cccc(NC(=O)CSc2c3c(nc4ccccc24)CCCC3)c1,-5.8*,i,i,i,-11,i
Cc1cc(C(=O)CSc2ncnc3ccccc23)c(C)n1C1CC1,x,i,x,x,x,x
CCOC(=O)C1=CN(Cc2ccco2)S(=O)(=O)NC1CC (stereo not given),x,i,x,x,x,x
Cc1ccc2nc(C)c3c(c2c1)N(c1ccc(F)cc1)CC3,-5.3*,i,i,i,-14,i
O=C1C(Cl)=C(N2CCC(C(=O)O)CC2)C(=O)c2ccccc21,-0.09,i,6*,i,-20,i
Cc1ccc2nc(-c3ccc(NC(=O)c4ccco4)cc3)[nH]c2c1,-0.31,i,i,i,-7,i
O=C(O)CCn1c(=S)n(CCC(=O)O)c2ccccc21,1.3,i,i,i,-5,i
Cc1ccc(CCNC(=O)c2sc3nc4n(c(=O)c3c2C)CCC4)cc1,-0.55,i,i,i,-7,i
O=C(CSc1nnnn1-c1ccccc1)NCCCN1CCCC1=O,x,i,x,x,x,x
O=C1C(Cl)=C(Nc2ccc3cn[nH]c3c2)C(=O)c2ccccc21,1.1,i,9*,i,-9,i
Cc1ccc(S(=O)(=O)N2CCCC(CCC(=O)NCc3ccccc3F)C2)s1 (stereo not given),-1.4,i,i,-8*,-3,i
COc1ccc(Oc2ccccc2C#N)cc1,0.2,i,i,i,-12,i
CC(C)Cc1nnc(NC(=O)CSc2nc(-c3ccccc3)cc(=O)[nH]2)s1,1.5,i,i,i,-8,i
O=C(Cc1ccc(F)cc1)Nc1ccccc1N1CCCC1,-5.4*,i,i,i,-9,i
COc1cccc(CC2(CO)CCCN(Cc3ccc(C)s3)C2)c1 (stereo not given),-2,i,i,i,-4,i
CC1C/C(=C/c2cccs2)C(=O)/C(=C/c2cccs2)C1 (stereo not given),-0.07,i,i,-7.4*,-16,i
CCn1c(=S)[nH]c2scc(-c3cccs3)c2c1=O,0.07,i,i,i,100*,112*
Cc1ccc(N2CC(C(=O)Nc3ccc(N4CCOCC4)cc3)CC2=O)cc1C (stereo not given),-2.7,i,i,i,-9,i
COc1cc(NC(=O)c2cc3cccc(OC)c3o2)cc(C(=O)Nc2cccc(C(F)(F)F)c2)c1,0.65,i,7*,i,-26,i
O=C(COC(=O)/C=C/c1ccc(OC(F)F)cc1)Nc1ccc2[nH]c(=O)[nH]c2c1,x,i,x,x,x,x
CCOc1ccc(OCC)c(NC(=O)CCCN2C(=O)c3cccnc3C2=O)c1,0.1,i,i,i,7.5*,i
SMILES,Kir21 inh,KCNK3 block,KCNQ1 block,KCNK9 block,hERG protect,KCNQ1 act
COc1ccc(NC(=O)COc2cccc(-n3cnnn3)c2)cc1,1.1,i,i,i,-3,i
CN(C(=O)c1cccc(NC(=O)Cc2ccc([N+](=O)[O-])cc2)c1)C1CC1,x,i,x,x,x,x
CCn1c2ccccc2c2cc(CNCc3ccc(OC)cc3OC)ccc21,-9.8*,i,i,i,-37,i
Cc1ccc(NC(=O)CN2CCCN(S(=O)(=O)c3ccc(Br)s3)CC2)cc1,0.85,i,i,i,-11,i
CCOCC(O)CNc1ccccc1 (stereo not given),-0.97,i,i,i,5.4*,i
Cc1ccc(NC(=O)COc2ccccc2C(=O)NCc2ccccc2)cc1,x,i,x,x,x,x
COc1cc(NCCCn2ccc(NC(=O)OCc3ccccc3)nc2=O)cc(OC)c1OC,x,i,x,x,x,x
O=C(Nc1cccc([N+](=O)[O-])c1)Nc1cccs1,1.2,i,8*,i,-32,i
CSc1nnnn1-c1c(C)cccc1C,-0.32,i,i,i,-4,i
CC(=O)OCCC(NS(=O)(=O)OCC(Cl)(Cl)Cl)c1ccccc1 (stereo not given),-2.1,i,i,i,-4,i
CC(C)C[C@@H](CN)NC(=O)c1nc[nH]c1C(=O)N[C@@H](C)C(=O)CNC[C@H](C)NC(=O)c1nc[nH]c1C(=O)N[C@@H](C)C(=O)O,x,i,x,x,x,x
CS/C(=N/S(=O)(=O)c1ccc(C)cc1)c1ccccc1,-10*,i,i,i,-7,i
Cc1ccc(CN(C(=O)C(F)(F)F)C(C(=O)NC2CCCCC2)c2ccco2)cc1 (stereo not given),-0.23,i,i,i,-5,i
CC1CCN(C(=O)CN(c2ccc(Cl)c(C(F)(F)F)c2)S(C)(=O)=O)CC1,-1.2,i,i,i,-7,i
N#CC1c2ccccc2C=CN1C(=O)c1ccccc1 (stereo not given),0.3,i,i,i,-8,i
CCOc1ccc(-n2cc(C(=O)c3cc(Cl)ccc3O)cc(C#N)c2=O)cc1,-2,i,8*,i,-8,i
COCC1CCN(Cc2nc(-c3ccc(OC)cc3)no2)CC1,-1,i,i,i,-6,i
CCC1(c2ccc(Cl)cc2)NC(=S)N(c2ccccc2)N1 (stereo not given),-0.07,i,i,i,49*,40*
O=C(N=C1c2ccccc2CN1c1ccc(F)c(Cl)c1)c1cccnc1Cl,-0.21,x,i,-11*,-7,i
CCc1ccc2[nH]c(O)c(N=Nc3nc(-c4ccccc4)cs3)c2c1,0.36,i,i,i,7.2*,10*
CC(C)N(CCCNC(=O)c1nn(C)c2c1CS(=O)(=O)c1ccccc1-2)Cc1ccccc1,1.3,i,i,i,-5,i
CC1CCCC(NC(=O)CNC(=S)N(Cc2ccccc2)Cc2cccs2)C1C (stereo not given),0.22,i,9*,i,-10,i
Cc1cccc(OCCCn2c(=O)sc3ccccc32)c1,0.04,i,i,i,-12,i
C=CCNc1nc2ccccc2nc1NS(=O)(=O)c1ccc(F)cc1,0,i,i,i,-9,i
CC(=O)c1c(CSc2ccccc2)oc2ccc(O)c(CN(C)C)c12,-6.5*,i,i,i,-9,i
C/C(=N\NC(=O)c1ccccc1O)c1ccc(Br)s1,2.7,i,i,i,5.4*,i
